Measured values from ChEMBL document CHEMBL3792365, “Dioxol and dihydrodioxin analogs of 2- and 3-phenylacetonitriles as potent anti-cancer agents with nanomolar activity against a variety of human cancer cells” (2016).

Legend:
Assay type in all cases: functional
[1] = Growth inhibition of human COLO205 cells after 48 hrs by sulforhodamine B assay; settings: COLO 205, 48 h
How it was run: (§1)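 Five-dose testing against a 60-line human tumor cell panel. GI50 is the drug concentration giving a 50% reduction in net protein increase relative to untreated control cells.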

[2] = Growth inhibition of human SKOV3 cells after 48 hrs by sulforhodamine B assay; settings: SK-OV-3, 48 h
How it was run: (§2)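 Five-dose concentration series run across a panel of 60 human tumour cell lines. GI50 is taken as the drug concentration giving a 50% reduction in net protein increase relative to untreated control cells.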

[3] = Growth inhibition of human IGROV1 cells after 48 hrs by sulforhodamine B assay; settings: IGROV-1, 48 h; how it was run: as §1
[4] = test system: MDA-MB-231; assay: Growth inhibition of human MDA-MB-231 cells after 48 hrs by sulforhodamine B assay; settings: MDA-MB-231, 48 h; how it was run: as §1
[5] = test system: A498; assay: Growth inhibition of human A498 cells after 48 hrs by sulforhodamine B assay; settings: A498, 48 h; how it was run: as §1
[6] = test system: SK-MEL-28; assay: Growth inhibition of human SK-MEL-28 cells after 48 hrs by sulforhodamine B assay; settings: SK-MEL-28, 48 h; how it was run: as §2
[7] = test system: SK-MEL-5; assay: Growth inhibition of human SK-MEL-5 cells after 48 hrs by sulforhodamine B assay; settings: SK-MEL-5, 48 h; how it was run: as §2
[8] = Growth inhibition of human SF295 cells after 48 hrs by sulforhodamine B assay; settings: SF-295, 48 h; how it was run: as §2
[9] = Growth inhibition of human SW620 cells after 48 hrs by sulforhodamine B assay; settings: SW-620, 48 h; how it was run: as §2
[10] = Growth inhibition of human PC3 cells after 48 hrs by sulforhodamine B assay; settings: PC-3, 48 h; how it was run: as §2
[11] = Growth inhibition of human HOP92 cells after 48 hrs by sulforhodamine B assay; settings: HOP-92, 48 h; how it was run: as §1
[12] = test system: A549; assay: Growth inhibition of human A549/ATCC cells after 48 hrs by sulforhodamine B assay; settings: A549, 48 h; how it was run: as §1
[13] = test system: MDA-MB-435; assay: Growth inhibition of human MDA-MB-435 cells after 48 hrs by sulforhodamine B assay; settings: MDA-MB-435, 48 h; how it was run: as §1
[14] = test system: ACHN; assay: Growth inhibition of human ACHN cells after 48 hrs by sulforhodamine B assay; how it was run: as §1
[15] = Growth inhibition of human SF539 cells after 48 hrs by sulforhodamine B assay; settings: SF-539, 48 h; how it was run: as §2
[16] = Growth inhibition of human Hs 578T cells after 48 hrs by sulforhodamine B assay; how it was run: as §1
[17] = test system: U-251; assay: Growth inhibition of human U251 cells after 48 hrs by sulforhodamine B assay; settings: U-251, 48 h; how it was run: as §2
[18] = Growth inhibition of human SNB75 cells after 48 hrs by sulforhodamine B assay; settings: SNB-75, 48 h; how it was run: as §2
[19] = Growth inhibition of human SNB19 cells after 48 hrs by sulforhodamine B assay; settings: SNB-19, 48 h; how it was run: as §2
[20] = Growth inhibition of human MOLT4 cells after 48 hrs by sulforhodamine B assay; settings: MOLT-4, 48 h; how it was run: as §2
[21] = test system: MCF7; assay: Growth inhibition of human MCF7 cells after 48 hrs by sulforhodamine B assay; settings: MCF7, 48 h; how it was run: as §1
[22] = test system: MDA-MB-468; assay: Growth inhibition of human MDA-MB-468 cells after 48 hrs by sulforhodamine B assay; settings: MDA-MB-468, 48 h; how it was run: as §1
[23] = Growth inhibition of human SF268 cells after 48 hrs by sulforhodamine B assay; settings: SF-268, 48 h; how it was run: as §2
[24] = Growth inhibition of human OVCAR3 cells after 48 hrs by sulforhodamine B assay; settings: OVCAR-3, 48 h; how it was run: as §2
[25] = test system: CCRF-CEM; assay: Growth inhibition of human CCRF-CEM cells after 48 hrs by sulforhodamine B assay; how it was run: as §1
[26] = Growth inhibition of human HCC2998 cells after 48 hrs by sulforhodamine B assay; settings: HCC 2998, 48 h; how it was run: as §1
[27] = Growth inhibition of human OVCAR4 cells after 48 hrs by sulforhodamine B assay; settings: OVCAR-4, 48 h; how it was run: as §2
[28] = test system: SK-MEL-2; assay: Growth inhibition of human SK-MEL-2 cells after 48 hrs by sulforhodamine B assay; settings: SK-MEL-2, 48 h; how it was run: as §2
[29] = Growth inhibition of human LOXIMVI cells after 48 hrs by sulforhodamine B assay; settings: LOX IMVI; how it was run: as §1
[30] = Growth inhibition of human Caki1 cells after 48 hrs by sulforhodamine B assay; settings: CAKI-1, 48 h; how it was run: as §1
[31] = test system: SR; assay: Growth inhibition of human SR cells after 48 hrs by sulforhodamine B assay; how it was run: as §2
[32] = Growth inhibition of human DU145 cells after 48 hrs by sulforhodamine B assay; settings: DU-145, 48 h; how it was run: as §1
[33] = test system: HT-29; assay: Growth inhibition of human HT-29 cells after 48 hrs by sulforhodamine B assay; settings: HT-29, 48 h; how it was run: as §1
[34] = Growth inhibition of human HOP62 cells after 48 hrs by sulforhodamine B assay; settings: HOP-62, 48 h; how it was run: as §1
[35] = Growth inhibition of human HCT15 cells after 48 hrs by sulforhodamine B assay; settings: HCT-15, 48 h; how it was run: as §1
[36] = test system: NCI-H522; assay: Growth inhibition of human NCI-H522 cells after 48 hrs by sulforhodamine B assay; settings: NCI-H522, 48 h; how it was run: as §2
[37] = Growth inhibition of human UO31 cells after 48 hrs by sulforhodamine B assay; settings: UO-31, 48 h
How it was run: (§3)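 Five-dose testing across the 60-line human tumour cell panel. GI50 is the drug concentration that gives a 50% reduction in net protein increase relative to control cells.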

[38] = test system: 786-0; assay: Growth inhibition of human 786-0 cells after 48 hrs by sulforhodamine B assay; settings: 786-0, 48 h; how it was run: as §1
[39] = Growth inhibition of human HCT116 cells after 48 hrs by sulforhodamine B assay; settings: HCT-116, 48 h; how it was run: as §1
[40] = Growth inhibition of human UACC62 cells after 48 hrs by sulforhodamine B assay; settings: UACC-62, 48 h; how it was run: as §3
[41] = Growth inhibition of human RPMI8226 cells after 48 hrs by sulforhodamine B assay; settings: RPMI-8226, 48 h; how it was run: as §2
[42] = Growth inhibition of human NCI-ADR-RES cells after 48 hrs by sulforhodamine B assay; how it was run: as §2
[43] = test system: M14; assay: Growth inhibition of human M14 cells after 48 hrs by sulforhodamine B assay; settings: M14, 48 h; how it was run: as §1
[44] = test system: KM12; assay: Growth inhibition of human KM12 cells after 48 hrs by sulforhodamine B assay; settings: KM12, 48 h; how it was run: as §1
[45] = Growth inhibition of human HL-60(TB) cells after 48 hrs by sulforhodamine B assay; settings: HL-60, 48 h
How it was run: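 Five-dose study across the 60-cell human tumour panel. GI50 is the drug concentration giving a 50% reduction in net protein increase relative to control cells.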

[46] = test system: NCI-H23; assay: Growth inhibition of human NCI-H23 cells after 48 hrs by sulforhodamine B assay; settings: NCI-H23, 48 h; how it was run: as §2

Which GI50 [1] does the source give for `COc1ccc(/C=C/c2cc(OC)c(OC)c(OC)c2)cc1` here?
Its GI50 is 2.07 µM.

What about the GI50 [2] of the same molecule?
The GI50 was 3.34 µM.

And the GI50 [3]?
The GI50 was 5.29 µM.

And the GI50 [4]?
The GI50 was 3.74 µM.

What about the GI50 [5] of the same molecule?
The GI50 was 0.74 µM.

And the GI50 [6]?
Its GI50 is 3.86 µM.

And the GI50 [7]?
Its GI50 is 2.5 µM.

What about the GI50 [8] of the same molecule?
Its GI50 is 2.18 µM.

And the GI50 [9]?
Its GI50 is 2.07 µM.

What about the GI50 [10] of the same molecule?
The GI50 was 3.22 µM.

What about the GI50 [11] of the same molecule?
Its GI50 is 7.23 µM.

What about the GI50 [12] of the same molecule?
The GI50 was 3.7 µM.

And the GI50 [13]?
The GI50 was 1.04 µM.

And the GI50 [14]?
The GI50 was 4.51 µM.

And the GI50 [15]?
Its GI50 is 2.18 µM.

What about the GI50 [16] of the same molecule?
Its GI50 is 3.09 µM.

And the GI50 [17]?
The GI50 was 3.07 µM.

What about the GI50 [18] of the same molecule?
Its GI50 is 1.88 µM.

What about the GI50 [19] of the same molecule?
The GI50 was 4.85 µM.

What about the GI50 [20] of the same molecule?
The GI50 was 3.22 µM.

What about the GI50 [21] of the same molecule?
Its GI50 is 1.66 µM.

What about the GI50 [22] of the same molecule?
Its GI50 is 2.22 µM.

What about the GI50 [23] of the same molecule?
The GI50 was 7.59 µM.

And the GI50 [24]?
The GI50 was 3.45 µM.

And the GI50 [25]?
The GI50 was 2.89 µM.

And the GI50 [26]?
The GI50 was 3.59 µM.

What about the GI50 [27] of the same molecule?
The GI50 was 4 µM.

And the GI50 [28]?
Its GI50 is 3.95 µM.

And the GI50 [29]?
Its GI50 is 4.89 µM.

What about the GI50 [30] of the same molecule?
The GI50 was 3 µM.

What about the GI50 [31] of the same molecule?
Its GI50 is 3.93 µM.

And the GI50 [32]?
The GI50 was 4.23 µM.

What about the GI50 [33] of the same molecule?
Its GI50 is 2.32 µM.

And the GI50 [34]?
Its GI50 is 3.14 µM.

What about the GI50 [35] of the same molecule?
Its GI50 is 2.82 µM.

What about the GI50 [36] of the same molecule?
The GI50 was 3.7 µM.

What about the GI50 [37] of the same molecule?
Its GI50 is 3.69 µM.

And the GI50 [38]?
Its GI50 is 5.42 µM.

And the GI50 [39]?
The GI50 was 3.23 µM.

What about the GI50 [40] of the same molecule?
The GI50 was 2.37 µM.

What about the GI50 [41] of the same molecule?
Its GI50 is 6.42 µM.

What about the GI50 [42] of the same molecule?
Its GI50 is 3.01 µM.

And the GI50 [43]?
Its GI50 is 2.81 µM.

What about the GI50 [44] of the same molecule?
The GI50 was 3.63 µM.

What about the GI50 [45] of the same molecule?
The GI50 was 3.14 µM.

And the GI50 [46]?
The GI50 was 3.37 µM.
